The source of these data is ChEMBL document CHEMBL4368881, “A β-glucuronidase-responsive albumin-binding prodrug programmed for the double release of monomethyl auristatin E” (Medchemcomm, 2018).

The source made the active and inactive calls. No cut-off for these calls is given here.

A short description of series [1]: Toxicity in athymic Balb/c mouse xenografted with human LS174T cells assessed as effect on body weight at 3 mg/kg, iv administered on day 17 and 24 measured three times a week. In kind it is organism-based. Particulars: in vivo. Summed up: (§1)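 LS174T subcutaneous xenografts (1x10⁶ cells in PBS/50 % Matrigel) were set up in eight-week-old male nude mice. Groups of 6 received iv injections in PBS–2 % DMSO, with a vehicle control group. Body weight was recorded three times weekly. Mice were euthanized when tumor volume exceeded 2 cm³.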

For series [2], the system named is LS174T. Nature of the series: Inhibition of anchorage-independent colony formation in 3D culture of human LS174T cells at 5 nM measured after 3 days in presence of beta-glucuronidase by soft agar colony formation assay. It counts as functional, cell-based. Summed up: (§2)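 LS174T cells (early passage, <10) were grown in EMEM with 10 % FBS. 20x10³ isolated cells were seeded in 0.35 % agarose over a 0.6 % agarose base layer. Colonies grew for 10 days, with fresh medium every 3 days. They were then treated for 3 days at 5 nM, without or with β-glucuronidase (3700 U/well). Colony size was measured by macroscope imaging; mean ± s.e.m. of 5 independent experiments.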

Series [3] concerns the target Albumin (Homo sapiens, UniProt P02768). Nature of the series: Binding affinity to human serum albumin at 0.49 mg/ml after 4 hrs by HPLC/HRMS analysis. Particulars: isolated protein.
In series [4] the test system is LS174T. Nature of the series: Antitumor activity against human LS174T cells xenografted in athymic Balb/c mouse assessed as tumor growth inhibition at 3 mg/kg, iv administered on day 17 and 24. It counts as functional, organism-based. Put shortly: (§3)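 Eight-week-old male nude mice were implanted subcutaneously in the dorsal flank with 1x10⁶ LS174T cells in PBS/50 % Matrigel (day 0). Mice were randomized into groups of 6 and given iv doses in PBS–2 % DMSO, with a vehicle-injected control group. Tumor length and width were measured by caliper three times weekly; volume = length x width²/2.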

Series [5] addresses Beta-glucuronidase (Escherichia coli (strain K12), UniProt P05804). Nature of the series: Prodrug conversion assessed as Escherichia coli beta-glucuronidase mediated MMAE formation after 5 hrs using albumin-conjugated compound by HPLC/HRMS analysis. In kind it is ADME. The following applies: isolated protein. Put shortly: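 Prodrug 0.49 mg.mL-1 was held in 5 % human serum albumin solution at 37 °C for 4 h to form the albumin adduct. The mixture was diluted 1:3 with 0.02 M phosphate buffer (pH 7), then E. coli β-glucuronidase was added. Analysis was by C18 HPLC coupled to ESI-HRMS in positive ion mode.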

Series [6] relates to LS174T. Nature of the series: Inhibition of anchorage-independent colony formation in 3D culture of human LS174T cells at 5 nM measured after 3 days by soft agar colony formation assay. It counts as functional, cell-based. Summed up:
as §2

Series [7] is described as follows: Toxicity in athymic Balb/c mouse xenografted with human LS174T cells assessed as effect on body weight at 2 mg/kg, iv administered on day 17 and 24 measured three times a week. In kind it is organism-based. Particulars: in vivo. Put shortly: as §1
For series [8], the system named is LS174T. Nature of the series: Antitumor activity against human LS174T cells xenografted in athymic Balb/c mouse assessed as tumor growth inhibition at 2 mg/kg, iv administered on day 17 and 24. In kind it is functional, organism-based. Summed up: as §3

Albumin, sequence (P02768 whole entry): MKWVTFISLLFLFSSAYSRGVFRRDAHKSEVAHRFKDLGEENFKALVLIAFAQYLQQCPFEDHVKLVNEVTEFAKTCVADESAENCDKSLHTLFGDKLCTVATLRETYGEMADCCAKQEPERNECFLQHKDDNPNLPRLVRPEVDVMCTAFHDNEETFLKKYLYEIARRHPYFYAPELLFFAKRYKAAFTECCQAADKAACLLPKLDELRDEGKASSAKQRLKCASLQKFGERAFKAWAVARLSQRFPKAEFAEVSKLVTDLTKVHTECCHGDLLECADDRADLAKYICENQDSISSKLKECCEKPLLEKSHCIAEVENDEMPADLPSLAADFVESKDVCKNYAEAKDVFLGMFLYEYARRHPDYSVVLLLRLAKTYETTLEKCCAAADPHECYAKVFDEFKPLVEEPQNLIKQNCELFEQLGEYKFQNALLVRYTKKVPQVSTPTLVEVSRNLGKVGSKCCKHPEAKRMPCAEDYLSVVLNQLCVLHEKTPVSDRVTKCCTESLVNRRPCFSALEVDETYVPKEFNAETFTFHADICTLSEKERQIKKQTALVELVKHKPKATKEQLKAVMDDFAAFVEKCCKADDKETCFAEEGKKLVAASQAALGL
Beta-glucuronidase, sequence (P05804 whole entry): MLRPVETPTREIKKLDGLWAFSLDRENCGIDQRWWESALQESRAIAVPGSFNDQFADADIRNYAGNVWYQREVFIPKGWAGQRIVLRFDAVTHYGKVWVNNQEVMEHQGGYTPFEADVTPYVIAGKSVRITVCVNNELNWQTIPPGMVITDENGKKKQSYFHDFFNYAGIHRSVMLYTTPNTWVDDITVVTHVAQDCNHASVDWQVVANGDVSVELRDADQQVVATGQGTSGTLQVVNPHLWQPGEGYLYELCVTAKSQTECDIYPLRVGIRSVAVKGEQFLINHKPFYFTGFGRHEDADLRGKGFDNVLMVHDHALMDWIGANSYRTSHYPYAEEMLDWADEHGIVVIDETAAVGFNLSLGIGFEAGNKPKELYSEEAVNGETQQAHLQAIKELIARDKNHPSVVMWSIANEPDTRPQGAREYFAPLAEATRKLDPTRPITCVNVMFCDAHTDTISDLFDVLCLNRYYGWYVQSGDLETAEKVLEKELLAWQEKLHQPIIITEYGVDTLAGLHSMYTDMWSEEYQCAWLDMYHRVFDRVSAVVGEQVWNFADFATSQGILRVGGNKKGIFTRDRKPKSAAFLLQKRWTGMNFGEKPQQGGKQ

Regarding `CC[C@H](C)[C@@H]([C@@H](CC(=O)N1CCC[C@H]1[C@H](OC)[C@@H](C)C(=O)N[C@H](C)[C@@H](O)c1ccccc1)OC)N(C)C(=O)[C@@H](NC(=O)[C@H](C(C)C)N(C)C(=O)OCc1ccc(NC(=O)OC(Cc2cn(CCOCCOCCOCCOCCOCCOCCOCCOCCOCCOCCNC(=O)CCCCCN3C(=O)C=CC3=O)nn2)c2ccc(O[C@@H]3O[C@H](C(=O)O)[C@@H](O)[C@H](O)[C@H]3O)c([N+](=O)[O-])c2)c(COC(=O)N(C)[C@H](C(=O)N[C@H](C(=O)N(C)[C@@H]([C@@H](C)CC)[C@@H](CC(=O)N2CCC[C@H]2[C@H](OC)[C@@H](C)C(=O)N[C@H](C)[C@@H](O)c2ccccc2)OC)C(C)C)C(C)C)c1)C(C)C` (stereo not given in full), the Activity result in series [1] was “Non-Toxic”; in series [3] it was “Active”. Also, the inhibition entry in series [2] is “Active”. Moreover, in series [4], the TGI result was “Active”. In series [5], the Drug metabolism result is given as “Metabolite_Detected”. Besides, in series [6], the inhibition entry is “inactive”.
In the case of `CC[C@H](C)[C@@H]([C@@H](CC(=O)N1CCC[C@H]1[C@H](OC)[C@@H](C)C(=O)N[C@H](C)[C@@H](O)c1ccccc1)OC)N(C)C(=O)[C@@H](NC(=O)[C@H](C(C)C)N(C)C(=O)OC(Cc1cn(CCOCCOCCOCCOCCOCCOCCOCCOCCOCCOCCNC(=O)CCCCCN2C(=O)C=CC2=O)nn1)c1ccc(O[C@@H]2O[C@H](C(=O)O)[C@@H](O)[C@H](O)[C@H]2O)c([N+](=O)[O-])c1)C(C)C` (stereo not given in full), in series [7], the Activity result is “Non-Toxic”. Moreover, the inhibition entry in series [2] is “Active”. In addition, the TGI result in series [8] was “Active”. Also, the inhibition result in series [6] was “inactive”.
